Results: ChEMBL document CHEMBL2331391, “Peroxisome proliferator-activated receptor-γ mediates the anti-inflammatory effect of 3-hydroxy-4-pyridinecarboxylic acid derivatives: synthesis and biological evaluation” (Eur J Med Chem, 2013)
Active and inactive are the calls of the source. The calls are words filed in the database; no cut-off is given here.

What was measured:
[1] = Cytotoxicity against human macrophages up to 100 uM after 72 hrs by MTT assay; assay type: cell-based; details: macrophage
Macrophage [2] = assay: Antiinflammatory activity in human macrophages assessed as inhibition of LPS-induced IL-8 release at 10 uM preincubated for 30 mins before LPS-challenge measured after 24 hrs post challenge by ELISA; assay type: functional, cell-based
Procedure, shortened: (§1)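 Human blood PBMC-derived macrophages were used after 10 days of culture. Purity >95% (esterase, CD14, morphology). Cells were pretreated 30 min at 37 °C with compound, then given 100 ng/mL LPS (S. enteritidis) for 24 h. TNFα, IL-1β and IL-8 in conditioned medium were measured by ELISA. Working solutions were endotoxin-tested by LAL (<3 pg/mL).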

Macrophage [3] = assay: Antiinflammatory activity in human macrophages assessed as inhibition of LPS-induced TNFalpha release at 10 uM preincubated for 30 mins before LPS-challenge measured after 24 hrs post challenge by ELISA; assay type: functional, cell-based; procedure, shortened: as §1
[4] = Cytotoxicity against human macrophages at 10 '5 uM after 72 hrs by MTT assay; assay type: cell-based; details: macrophage
[5] = Cytotoxicity against human macrophages at 10 '4 uM after 72 hrs by MTT assay; assay type: cell-based; details: macrophage
Macrophage [6] = assay: Antiinflammatory activity in human macrophages assessed as inhibition of LPS-induced IL-1beta release at 10 uM preincubated for 30 mins before LPS-challenge measured after 24 hrs post challenge by ELISA; assay type: functional, cell-based; procedure, shortened: as §1
Mus musculus [7] = assay: Antiinflammatory activity in DSS-induced C57Bl/6 mouse colitis model assessed as inhibition IL-1beta level in colonic homogenate at 400 mg/kg/day administered intragastrically for 7 days; assay type: functional, organism-based
Procedure, shortened: (§2)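 Male C57Bl/6J mice, 8–10 per group, dosed intragastrically daily for 7 days at 400 mg/kg/day (vehicle 100 µL). From day 2, drinking water carried 3.5% w/vol DSS. Killed 5 days after colitis induction. Full-thickness proximal colon homogenised for MPO activity and IL-1β protein.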

Macrophage [8] = assay: Increase in PPAR-gamma mRNA transcript level in human macrophages at 30 mM by quantitative PCR analysis; assay type: functional, cell-based
Mus musculus [9] = assay: Antiinflammatory activity in DSS-induced C57Bl/6 mouse colitis model assessed as inhibition MPO activity in colonic homogenate at 400 mg/kg/day administered intragastrically for 7 days; assay type: functional; procedure, shortened: as §2

| Compound | Activity [1] | inhibition (Macrophage [2]) | inhibition (Macrophage [3]) | Activity [4] | Activity [5] | inhibition (Macrophage [6]) | inhibition (Mus musculus [7]) | Activity (Macrophage [8]) | inhibition (Mus musculus [9]) |
| --- | --- | --- | --- | --- | --- | --- | --- | --- | --- |
| O=C(O)c1ccnc(CO)c1O | Non-toxic | inactive | inactive | Toxic | Toxic | inactive | – | – | – |
| Cc1cc(C(=O)O)c(O)c(CO)n1 | – | Active | – | – | – | Active | – | – | – |
| Cc1nccc(C(=O)O)c1O | Non-toxic | inactive | inactive | Toxic | Toxic | inactive | – | – | – |
| CC(=O)Oc1ccccc1C(=O)O | – | Active | Active | – | – | Active | – | – | – |
| O=C(O)c1ccncc1O | Non-toxic | inactive | inactive | Toxic | Toxic | inactive | – | – | – |
| Nc1ccc(O)c(C(=O)O)c1 | – | – | – | – | – | – | inactive | Active | Active |
